Measured values reported in ChEMBL document CHEMBL1129282, “High-affinity partial agonist imidazo[1,5-a]quinoxaline amides, carbamates, and ureas at the gamma-aminobutyric acid A/benzodiazepine receptor complex” (J Med Chem, 1996).
Active and inactive are the calls of the source.

Experiments:
[1] = tested on: Mus musculus; assay: In vivo antagonistic activity against benzodiazepine in mice after ip administration; assay type: functional
In short: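 Male CF-1 mice injected ip simultaneously with triazolam 1 mg/kg and test compound starting at […], in 0.25% aqueous methyl cellulose. Loss of traction scored 15 min later. Absence of triazolam effect indicated antagonism; lower doses at 0.5 log intervals then tested to establish ED50.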

[2] = species on record: Mus musculus; assay: Acute electroshock physical dependence activity was evaluated; A=Active; assay type: functional, organism-based
In short: (§1)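 Male CF-1 mice, 10/group, dosed sc twice daily (0800, and 1600 at twice the 0800 dose) for 3 days. 24 h after last dose, iv flumazenil 2.5 mg/kg in 5% aqueous N,N-dimethylacetamide. Electroshock seizure threshold (MA50) measured 5 min later versus saline-treated, flumazenil-injected controls. Compound scored active if threshold lowered beyond control interval.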

[3] = tested on: Mus musculus; assay: Ethanol potentiation activity was measured as loss of traction response in male CF-1 mice after oral administration; assay type: functional
[4] = biological target: GABA-A receptor; anion channel (Rattus norvegicus) (UniProt O09028+P15431+P18506+P18508+P19969+P20236+P23574+P23576+P28471+P28473+P30191+P62813+P63079+P63138+Q91ZM7+Q9ES14); details: Brain, Brain membranes
[5] = biological target: GABA-A receptor; anion channel; assay: Inhibition of [3H]flunitrazepam binding to GABA-A receptor of rat cortical membranes; assay type: cell membranes, Membrane
[6] = tested on: Rattus norvegicus; assay: Antagonistic activity against metrazole-induced clonic convulsions in rat after ip injection; assay type: functional
[7] = tested on: Mus musculus; assay: Ethanol potentiation activity was measured as loss of righting reflex in male CF-1 mice after oral administration; assay type: functional
[8] = species on record: Rattus norvegicus; assay: In vitro [36Cl]-uptake in rat cerebrocortical synaptoneurosomes; assay type: functional; set-up: unit not given here
In short: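 Rat cerebrocortical synaptoneurosomes (1 mg protein) preincubated 5 min at 30 °C, then mixed with medium containing 0.2 µCi Na36Cl/mL, 118 mM NaCl, 5 mM KCl, 1.8 mM MgSO4, 20 mM Hepes/Tris pH 7.0, ± drug (methanol ≤0.4%). Uptake stopped after 5 s with ice-cold buffer, rapid filtration, four washes, radioactivity counted.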

[9] = species on record: Mus musculus; assay: Acute electroshock physical dependence activity was evaluated; IA=Inactive; assay type: functional, organism-based; in short: as §1

Row | Structure (SMILES) | [35S] TBPS shift [4] | Ki [5] | ED50 [1] | Activity [2] | ED50 [3] | ED50 [6] | ED50 [7] | 36Cl- uptake [8] | Activity [9]
1 | CCc1nc(-c2ncn3c2CN(C(=O)N2CCCC2)c2ccccc2-3)no1 | 0.39 | 0.65 nM |  |  |  | > 50 mg/kg |  | 0.25 | 
2 | O=C(N1CCCC1)N1Cc2c(-c3noc(C4CC4)n3)ncn2-c2ccc(F)cc21 | 1.25 | 0.56 nM |  |  |  | > 50 mg/kg |  | 0.69 | 
3 | CN(C)C(=O)N1Cc2c(-c3noc(C4CC4)n3)ncn2-c2cccc(F)c21 | 0.84 | 0.89 nM | 4 mg/kg | Active | 3 mg/kg | 21 mg/kg | > 30 mg/kg | 0.6 | 
4 | O=C(Sc1ccccc1)N1Cc2c(-c3noc(C4CC4)n3)ncn2-c2ccccc21 | 1.1 | 11 nM |  |  |  | > 50 mg/kg |  | 0.5 | 
5 | CC(C)c1nc(-c2ncn3c2CN(C(=O)N2CCCC2)c2ccccc2-3)no1 | 0.69 | 1.1 nM | > 30 mg/kg |  | 17 mg/kg | 11 mg/kg | > 30 mg/kg | 0.4 | inactive
6 | O=C(N1CCCC1)N1Cc2c(-c3noc(C4CC4)n3)ncn2-c2cccc(F)c21 | 1 | 0.64 nM |  |  |  | > 50 mg/kg |  | 0.59 | 
7 | O=C(N1CCOCC1)N1Cc2c(-c3noc(C4CC4)n3)ncn2-c2ccccc21 | 0.84 | 0.81 nM |  |  |  | 0.84 mg/kg |  | 0.15 | 
8 | CN(C)C(=O)N1Cc2c(-c3noc(C4CC4)n3)ncn2-c2ccc(F)cc21 | 0.99 | 0.61 nM |  |  |  |  |  | 0.95 | 
9 | O=C(c1ccccn1)N1Cc2c(-c3noc(C4CC4)n3)ncn2-c2ccccc21 | 0.27 | 1.1 nM |  |  |  | > 50 mg/kg |  |  | 
10 | CN(C)C(=O)N1Cc2c(-c3noc(C4CC4)n3)ncn2-c2ccc(Cl)cc21 | 0.88 | 3.7 nM |  |  |  |  |  |  | 
11 | O=C(N1CCCC1)N1Cc2c(-c3noc(C4CC4)n3)ncn2-c2ccc(Cl)cc21 | 0.93 | 1.1 nM | > 30 mg/kg |  | 0.4 mg/kg | 0.6 mg/kg | > 30 mg/kg |  | inactive
12 | CC(C)(C)c1nc(-c2ncn3c2CN(C(=O)N2CCCC2)c2ccccc2-3)no1 | 0.76 | 14.7 nM |  |  |  | 18 mg/kg |  | 1.2 | 
13 | CN(C)C(=O)N1Cc2c(-c3noc(C4CC4)n3)ncn2-c2cccc(Cl)c21 | 0.62 | 0.71 nM |  |  |  | > 50 mg/kg |  | 0.83 | 
14 | O=C(Nc1ccccc1)N1Cc2c(-c3noc(C4CC4)n3)ncn2-c2ccccc21 | 1.3 | 16 nM |  |  |  | > 50 mg/kg |  | 0.29 | 
15 | O=C(N1CCCC1)N1Cc2c(-c3noc(C4CC4)n3)ncn2-c2cccc(Cl)c21 | 0.6 |  |  |  |  | > 50 mg/kg |  | 0.56 | 

Further lines, with some results ahead:

Row | [35S] TBPS shift [4] | Ki [5] | Structure (SMILES) | ED50 [1] | Activity [2] | ED50 [3] | ED50 [6] | ED50 [7] | 36Cl- uptake [8] | Activity [9]
16 | 0.95 | 2.8 nM | CNC(=O)N1Cc2c(-c3noc(C4CC4)n3)ncn2-c2ccccc21 | 22 mg/kg | Active | 2.7 mg/kg | 11 mg/kg | 11 mg/kg | 0.53 | 
17 | 0.67 | 3.3 nM | CC1(C)c2c(-c3noc(C4CC4)n3)ncn2-c2ccc(Cl)cc2N1C(=O)N1CCCC1 | 9 mg/kg |  | 0.2 mg/kg | 35 mg/kg | > 30 mg/kg | 1.04 | inactive
18 | 0.8 |  | COC(=O)N1c2ccccc2-n2cnc(-c3noc(C4CC4)n3)c2C1(C)C |  |  |  | > 50 mg/kg |  | 0.4 | 
19 | 0.73 | 143 nM | O=C(N1Cc2c(-c3noc(C4CC4)n3)ncn2-c2ccccc21)C(F)(F)F |  |  |  | 35 mg/kg |  |  | 
20 | 0.98 | 0.43 nM | O=C(c1ccco1)N1Cc2c(-c3noc(C4CC4)n3)ncn2-c2ccccc21 |  |  |  | 21 mg/kg |  | 0.55 | 
21 | 0.92 | 1.1 nM | O=C(c1ccc[nH]1)N1Cc2c(-c3noc(C4CC4)n3)ncn2-c2ccccc21 |  |  |  | 4.4 mg/kg |  | 1.1 | 
22 | 0.84 | 2.9 nM | CC1(C)c2c(-c3noc(C4CC4)n3)ncn2-c2ccccc2N1C(=O)N1CCCC1 |  |  |  | > 50 mg/kg |  | 0.5 | 
23 | 2.9 |  | CC(C)(C)OC(=O)N1Cc2c(-c3noc(C4CC4)n3)ncn2-c2ccccc21 |  |  |  | 0.06 mg/kg |  |  | 
24 | 0.71 | 21 nM | CNC(=O)N1c2ccccc2-n2cnc(-c3noc(C4CC4)n3)c2C1(C)C |  |  |  | > 50 mg/kg |  | 0.67 | 
25 | 0.79 | 3.1 nM | CN(C)C(=O)N1c2cc(Cl)ccc2-n2cnc(-c3noc(C4CC4)n3)c2C1(C)C |  | Active | 3 mg/kg | 7.4 mg/kg | 17 mg/kg | 1.33 | 
26 | 0.92 | 1.3 nM | CSC(=O)N1Cc2c(-c3noc(C4CC4)n3)ncn2-c2ccccc21 | > 30 mg/kg | Active | 0.3 mg/kg | 6.2 mg/kg | > 30 mg/kg | 0.73 | 
27 | 0.97 | 3.1 nM | CN(C)C(=O)N1c2ccccc2-n2cnc(-c3noc(C4CC4)n3)c2C1(C)C |  |  |  | > 50 mg/kg |  | 0.34 | 
28 | 0.8 | 5.1 nM | CSC(=O)N1c2ccccc2-n2cnc(-c3noc(C4CC4)n3)c2C1(C)C |  |  |  | > 50 mg/kg |  | 1 | 
29 | 0.82 | 0.85 nM | CCN(CC)C(=O)N1Cc2c(-c3noc(C4CC4)n3)ncn2-c2ccccc21 | 4 mg/kg |  | > 30 mg/kg | 15 mg/kg | > 30 mg/kg | 0.62 | inactive
30 | 0.7 |  | CC(=O)N1c2ccccc2-n2cnc(-c3noc(C4CC4)n3)c2C1(C)C |  |  |  | 30 mg/kg |  |  | 
31 | 1.1 | 1.8 nM | CC(C)OC(=O)N1Cc2c(-c3noc(C4CC4)n3)ncn2-c2ccccc21 |  |  |  | 1.9 mg/kg |  |  | 
32 | 0.7 | 1.5 nM | COC(=O)N1Cc2c(-c3noc(C4CC4)n3)ncn2-c2ccccc21 |  |  |  | 4.4 mg/kg |  |  | 
33 | 1.1 | 2.1 nM | CCSC(=O)N1Cc2c(-c3noc(C4CC4)n3)ncn2-c2ccccc21 |  |  |  | 1.3 mg/kg |  | 1.1 | 
34 | 1.1 | 3.4 nM | CC(C)NC(=O)N1Cc2c(-c3noc(C4CC4)n3)ncn2-c2ccccc21 |  |  |  | 11 mg/kg |  |  | 
35 | 0.41 | 0.45 nM | O=C(N1CCCC1)N1Cc2c(-c3noc(C4CC4)n3)ncn2-c2ccccc21 |  |  |  | 0.24 mg/kg |  | 0.5 | 
36 | 0.61 | 7.2 nM | NC(=O)N1Cc2c(-c3noc(C4CC4)n3)ncn2-c2ccccc21 |  |  |  | 13 mg/kg |  | 0.75 | 
37 | 0.6 | 86 nM | CC1(C)c2c(-c3noc(C4CC4)n3)ncn2-c2ccccc2N1C(N)=O |  |  |  | > 50 mg/kg |  | 0.22 | 
